In ChEMBL document CHEMBL1154711, “Original quinazoline derivatives displaying antiplasmodial properties” (Eur J Med Chem, 2010):

Key:
[1] = Selectivity index, ratio of IC50 for human K562 cells to IC50 for chloroquine-resistant Plasmodium falciparum W2
K562 = assay: Cytotoxicity against human K562 cells after 72 hrs by flow cytometry; format: functional, cell-based
Procedure, shortened: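 Cells were treated with a concentration range for 72 h at 37 °C, 6% CO2, with solvent and doxorubicin controls, and wells were checked for precipitate. Cells were stained with propidium iodide and live cells counted by flow cytometry. IC50 is the concentration giving a 50% decrease in proliferation versus control, from nonlinear regression of dose–response curves, mean of three independent experiments.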

[2] = Selectivity index, ratio of IC50 for human HepG2 cells to IC50 for chloroquine-resistant Plasmodium falciparum W2
Plasmodium falciparum = assay: Antiplasmodial activity against chloroquine-resistant Plasmodium falciparum W2 infected in human erythrocyte after 48 hrs by flow cytometry; format: functional, organism-based
Procedure, shortened: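 W2 strain (chloroquine-, pyrimethamine- and proguanil-resistant) kept in RPMI 1640 with 25 mM HEPES, 25 mM NaHCO3 and 10% A+ human serum. Cultures held at 37 °C under 10% O2, 6% CO2, 84% N2. Assay wells at 2% haematocrit; compounds added in DMSO or water. Incubated 48 h with no medium change. Infected erythrocytes counted by hydroethidine flow cytometry. IC50 taken from three independent experiments.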

HepG2 = assay: Cytotoxicity against human HepG2 cells after 72 hrs by MTT assay; format: cell-based
Procedure, shortened: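 Cells in RPMI with 10% FBS, glutamine and penicillin/streptomycin were grown 24 h at 37 °C, 6% CO2, then exposed to a concentration range for 72 h. Wells were checked microscopically for precipitate. MTT (5 mg/mL in PBS) was added in serum-free medium for 2 h, formazan dissolved in DMSO, and absorbance read at 570 nm (630 nm reference). Viability is % of untreated control; the 50% cytotoxic concentration comes from the dose–response curve, mean of three experiments.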

Leishmania donovani = assay: Antileishmanial activity against GFP-transfected Leishmania donovani HOM/IN/01/2001 promastigotes after 72 hrs; format: functional, organism-based; settings: HOM/IN/01/2001, 72 h
Procedure, shortened: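 GFP-expressing promastigotes at 10⁵ parasites/mL in medium with 10% FCS and G418, exposed in duplicate to a concentration range of compounds in DMSO (final <0.5% v/v) for 72 h at 27 °C. DMSO and amphotericin B controls were included. Growth was read by flow cytometry (488 nm argon laser, green FL1 fluorescence). The IC50 is the 50% growth decrease, from three independent experiments.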

Toxoplasma gondii = assay: Antitoxoplasmic activity against Toxoplasma gondii PRU-betaGal tachyzoite after 96 hrs by colorimetric microtiter assay; format: functional, organism-based
Procedure, shortened: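 Confluent HFF monolayers (10⁴ cells seeded per well) in phenol red-free RPMI 1640 with 10% FCS and glutamine/penicillin–streptomycin were infected with 2×10³ tachyzoites per well for 3 h at 37 °C, 6% CO2. Compounds in DMSO (<0.5% v/v) were added in triplicate for 96 h. CPRG was then added for 24 h and β-galactosidase read at 570/630 nm, blanked on uninfected wells. IC50 from three independent experiments.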

[3] = Homo sapiens, K562, 72 h, read-out: IC50
[4] = Plasmodium falciparum, W2, 48 h, read-out: IC50
[5] = Homo sapiens, HepG2, 72 h, read-out: IC50

Row | Compound | Ratio IC50 [1] | IC50 (K562; [3]) [µM] | Ratio IC50 [2] | IC50 (Plasmodium falciparum; [4]) [µM] | IC50 (HepG2; [5]) [µM] | IC50 (Leishmania donovani) [µM] | IC50 (Toxoplasma gondii) [µM] | IC50 (K562; k562) | IC50 (Plasmodium falciparum) | IC50 (HepG2; hepg2)
1 | Cc1ccc(S(=O)(=O)Cc2nc(Nc3ccccc3Cl)c3ccccc3n2)cc1 | 1.7 | 24 | >3.6 | 14 | > 50 |  |  |  |  | 
2 | Cc1ccc(S(=O)(=O)Cc2nc(Nc3ccc(F)cc3)c3cc([N+](=O)[O-])ccc3n2)cc1 | >57 | > 125 | >23 | 2.2 | > 50 | > 25 | > 25 |  |  | 
3 | CC(C)=Cc1nc(Nc2cccc(Br)c2)c2cc([N+](=O)[O-])ccc2n1 | >8 | > 62 | >2 | 7.5 | > 15 |  |  |  |  | 
4 | Cc1ccc(S(=O)(=O)Cc2nc(Nc3cccc(Br)c3)c3cc([N+](=O)[O-])ccc3n2)cc1 |  |  |  |  |  |  |  | ND(Insoluble) | ND(Insoluble) | ND(Insoluble)
5 | CC(C)=Cc1nc(Nc2ccccc2)c2cc([N+](=O)[O-])ccc2n1 | >7 | > 125 | 2.9 | 17 | 50 |  |  |  |  | 
6 | Cc1ccc(S(=O)(=O)Cc2nc(Nc3cccc(C(F)(F)F)c3)c3cc([N+](=O)[O-])ccc3n2)cc1 | >131 | > 125 | >105 | 0.95 | > 100 | 24 | > 25 |  |  | 
7 | Cc1ccc(S(=O)(=O)Cc2nc(Nc3cccc(C(F)(F)F)c3)c3ccccc3n2)cc1 | >1.7 | > 25 | >1.7 | 15 | > 25 |  |  |  |  | 
8 | CC(C)=Cc1nc(Nc2cccc(C(F)(F)F)c2)c2cc([N+](=O)[O-])ccc2n1 | >39 | > 125 | 31.3 | 3.2 | > 100 |  |  |  |  | 
9 | Cc1ccc(S(=O)(=O)Cc2nc(Nc3ccccc3)c3ccccc3n2)cc1 |  |  |  |  |  |  |  | ND(Insoluble) | ND(Insoluble) | ND(Insoluble)
10 | Cc1ccc(S(=O)(=O)Cc2nc(Nc3cccc(Cl)c3)c3cc([N+](=O)[O-])ccc3n2)cc1 | >96 | > 125 | >77 | 1.3 | > 100 | 11 | > 25 |  |  | 
11 | Cc1ccc(S(=O)(=O)Cc2nc(Nc3cccc(Br)c3)c3ccccc3n2)cc1 | >1.2 | > 15 | >1.2 | 13 | > 15 |  |  |  |  | 
12 | Cc1ccc(S(=O)(=O)Cc2nc(Nc3ccccc3)c3cc([N+](=O)[O-])ccc3n2)cc1 | >25 | > 125 | >5 | 5 | > 25 |  |  |  |  | 
13 | Cc1ccc(S(=O)(=O)Cc2nc(Nc3ccc(F)cc3)c3ccccc3n2)cc1 | >1 | > 20 | >0.75 | 20 | > 15 |  |  |  |  | 
14 | CC(C)=Cc1nc(Nc2ccc(F)cc2)c2cc([N+](=O)[O-])ccc2n1 | >11 | > 62 | 4.8 | 5.6 | 27 |  |  |  |  | 
15 | C[C@@H]1[C@H](O)[C@@H](C)/C=C/C=C/C=C/C=C/C=C/C=C/C=C/[C@H](O[C@@H]2O[C@H](C)[C@@H](O)[C@H](N)[C@@H]2O)C[C@@H]2O[C@](O)(C[C@@H](O)C[C@@H](O)[C@H](O)CC[C@@H](O)C[C@@H](O)CC(=O)O[C@H]1C)C[C@H](O)[C@H]2C(=O)O [AMPHOTERICIN B] |  |  |  |  |  | 0.06 |  |  |  | 
16 | COc1cccc2c1C(=O)c1c(O)c3c(c(O)c1C2=O)C[C@@](O)(C(=O)CO)C[C@@H]3O[C@H]1C[C@H](N)[C@H](O)[C@H](C)O1 [DOXORUBICIN] |  |  |  |  | 0.2 |  |  |  |  | 
17 | C[C@H]1c2cccc(O)c2C(=O)C2=C(O)[C@]3(O)C(=O)C(C(N)=O)=C(O)[C@@H](N(C)C)[C@@H]3[C@@H](O)[C@@H]21.O [DOXYCYCLINE] | 2.3 |  | 3.1 |  |  |  |  |  |  | 
18 | CCc1nc(N)nc(N)c1-c1ccc(Cl)cc1 [PYRIMETHAMINE] |  |  |  |  |  |  | 1.5 |  |  | 
